M4 antag: blocks acetylcholine activation of human M4 receptor | P08173 | CHO-hM4 cells, ACh EC80, Fluo-8 calcium fluorescence | inhibition, % at 3 µM | actives 0.73% (n = 360,000);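 active = inhibition above its plate's cutoff, the mean inhibition of sample wells plus 3 SD, cut at about 27% in these data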;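 also: 0% = acetylcholine EC80 with DMSO and 100% = DMSO without agonist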
Target sequence (P08173 whole entry, looked up): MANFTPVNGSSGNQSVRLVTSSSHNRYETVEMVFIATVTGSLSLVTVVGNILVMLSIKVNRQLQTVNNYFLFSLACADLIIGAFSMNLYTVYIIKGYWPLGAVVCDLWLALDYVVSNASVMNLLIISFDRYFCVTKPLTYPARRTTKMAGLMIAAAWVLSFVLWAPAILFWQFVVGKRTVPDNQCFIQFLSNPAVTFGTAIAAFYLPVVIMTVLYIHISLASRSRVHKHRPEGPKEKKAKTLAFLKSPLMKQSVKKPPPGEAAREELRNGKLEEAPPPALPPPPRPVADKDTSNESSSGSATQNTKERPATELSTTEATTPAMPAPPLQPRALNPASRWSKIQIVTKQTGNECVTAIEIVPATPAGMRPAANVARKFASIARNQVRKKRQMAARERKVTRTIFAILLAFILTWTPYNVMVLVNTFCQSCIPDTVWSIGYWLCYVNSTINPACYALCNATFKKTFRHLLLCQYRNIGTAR
CHRM5 antagonist: CHRM5 antagonism in calcium assay | P08912 | CHO-hM5 cells, Fluo-8 calcium fluorescence, ACh EC80 | inhibition, % at 3 µM | actives 0.59% (n = 360,000);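 active = inhibition above a per-plate cutoff, the mean of that plate's test compounds plus 3 SD, cut at about 27% in these data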;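 also: 0% = acetylcholine EC80 with DMSO and 100% = DMSO without agonist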
M4 ag: CHRM4 agonism in calcium assay; P08173; CHO-K1 hM4/Gqi5, Fluo-8 calcium fluorescence; vehicle 0%, full acetylcholine response 100%; activation, % at 3 µM; actives 0.14% (n = 360,000);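 active = activation above the run mean over all test wells plus 3 SD, cut at about 32% in these data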;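 also: peak over basal fluorescence ratio per well then scaled between controls; 0% = DMSO wells and 100% = acetylcholine at EC100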
M5 ag: CHRM5 agonism in calcium assay; P08912; CHO-K1 hM5 cells, Fluo-8 calcium fluorescence; 0% DMSO wells, 100% maximal acetylcholine response; activation, % at 3 µM; actives 0.19% (n = 360,000);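 active = activation above the run's mean over test compounds plus 3 SD, cut at about 23% in these data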;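 also: signal is peak over basal fluorescence ratio across the kinetic read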
M5 PAM: positive allosteric modulators of human muscarinic M5 receptor. activation, % at 3 µM. CHO-K1 hM5, Fluo-8 calcium, ACh EC20 PAM; 0% = ACh EC20, 100% = ACh EC100. P08912. actives 0.3% (n = 360,000);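 active = activation above the run cutoff, the mean activation of all test compounds plus 3 SD, cut at about 18% in these data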
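System – CHO-K1 hM5 cells · Compound – 3 µM, single dose · Incubation – compound preincubation 140 s before EC20 acetylcholine addition · Technique – Fluo-8 calcium fluorescence · Measure – Max/basal fluorescence ratio as % of EC20–EC100 ACh window · Benchmarks – low control EC20 acetylcholine (0%), high control EC100 acetylcholine (100%) · Replication – singlicate, one well per test compound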
M4 PAM: CHRM4 positive allosteric modulation; P08173; CHO-K1 hM4/Gqi5, Fluo-8 calcium fluorescence, ACh EC20; 0% = ACh EC20, 100% = maximal ACh; activation, % at 3 µM; actives 0.4% (n = 360,000); AID 624126;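 active = activation above its plate's cutoff, the mean activation of sample wells plus 3 SD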
* marks the source's active call; other numbers are inactive results. Shown are actives, neighbours in structure and some others; about 1.8% of the full set was active somewhere.

SMILES | M4 antag | CHRM5 antagonist | M4 ag | M5 ag | M5 PAM | M4 PAM
O=C(Nc1c2c(nn1-c1ccc(F)cc1)CS(=O)(=O)C2)c1ccc(Br)o1 | -13 | 17 | 0 | -5 | -5 | -9
Cc1ccc(NC(=O)CSc2nnc(N)s2)cc1S(=O)(=O)N1CCOCC1 | -11 | -3 | 1 | 5 | 2 | 6
Cc1nnc(SC(C)C(=O)N(C)C2CCCCC2)n1N (centres undefined) | 5 | -2 | 1 | 2 | 11 | 4
O=C(CCl)Nc1cn(-c2ccccc2)nc1-c1ccccc1 | -4 | -5 | 1 | -2 | -3 | -1
CC1CN2C(c3ccc([N+](=O)[O-])cc3)=CSC2=N1 (centres undefined) | -12 | -7 | 0 | -7 | -1 | 5
O=C(c1ccco1)N1CCN(S(=O)(=O)c2cc(Cl)ccc2Cl)CC1 | -13 | -2 | 2 | 0 | -3 | -4
COc1cccc(CNC(=O)C2Cc3cc(S(=O)(=O)N4CCCC4)ccc3N2C(C)=O)c1OC (centres undefined) | -2 | 0 | 1 | -4 | -1 | 17*
COc1ccccc1NC(=O)Nc1nc(C(N)Cc2ccccc2)cs1 (centres undefined) | 5 | 11 | 14 | 2 | -3 | 2
CC(C)C1C(=O)N(Cc2cn(Cc3ccco3)nn2)CCS(=O)(=O)N1Cc1ccc(-c2cccc(N(C)C)c2)cc1 (centres undefined) | -14 | -5 | -2 | 0 | 6 | 18*
CCCCNc1c(-c2ccc(-c3ccc(OC)cc3)c(OC)c2)nc2ccccn12 | 36* | 19 | 12 | -5 | -29 | -16
CN(C)CCCNc1oc(/C=C/c2ccccc2)nc1C#N | -5 | 24 | 1 | 3 | 32* | 4
CCc1c(-c2ccc(Br)cc2)ncn1Cc1cccc(-c2ccccc2)c1 | 50* | 72* | 3 | -6 | -20 | -17
CCOc1ccsc1C(=O)OC | 4 | 4 | 0 | 3 | 1 | -8
C=CCn1c(SCCC)nc(O)cc1=O | 2 | 9 | 62* | 22 | -9 | -4
CCN(C(=O)COC(=O)c1cc2ccccc2cc1OC)c1c(N)n(Cc2ccccc2)c(=O)[nH]c1=O | -13 | 11 | 1 | -1 | 1 | 22*
COc1ccc(C)cc1NC(=O)c1sc2ncnc(N3CCN(c4ccccn4)CC3)c2c1C | -6 | 23 | 0 | 0 | -3 | -1
CCOC(=O)c1c(C)[nH]c(C(=O)OCc2ccccc2F)c1C | -4 | 3 | -1 | -4 | 3 | 3
O=C(CNC(=O)c1cnccn1)Nc1ccc(F)c(F)c1F | -8 | -12 | 1 | 15 | 21* | 7
O=c1c2ccccc2oc2nc(-c3ccco3)n(Cc3ccccc3)c(=O)c12 | 13 | 3 | 1 | -3 | 37* | 10
COc1ccc(CNCCS(=O)(=O)NN2CCOCC2)cc1 | -2 | -5 | 1 | 0 | -2 | 8
CS(=O)(=O)c1sc(C#N)c2c1C(=O)CC(c1ccccc1)C2 (centres undefined) | 76* | 31* | 8 | -19 | -20 | -15
CC(=O)c1csc(CS(=O)(=O)c2ccccn2)n1 | 12 | 26 | 12 | 4 | 20* | -11
Cc1cc2cc3c(cc2nc1SCC(=O)OC(C)C)OCO3 | -8 | -6 | 1 | -1 | 3 | 24*
O=C(CN1CCCC1)NCc1ccccc1 | 5 | -3 | 1 | -1 | 5 | -3
S=c1[nH]nc(-c2cccnc2)n1C1CCCCC1 | -1 | 11 | 1 | -4 | 4 | 26*
SMILES | M4 antag | CHRM5 antagonist | M4 ag | M5 ag | M5 PAM | M4 PAM
Nc1nnc(SCC(=O)NC2CCCCCC2)s1 | -12 | -10 | 0 | 2 | 2 | 24*
N#CC1=C(N2CCCCC2)c2cc3c(n2C1=O)CCCC3 | 31* | 13 | 2 | -5 | -3 | -19
O=C(/C=C/c1ccc(S(=O)(=O)NCc2ccco2)cc1)NCc1cccc(Cl)c1 | 4 | 32* | 4 | -9 | -18 | -8
FC(F)(F)c1ccc(NC(=S)NCc2ccccc2)cc1 | 11 | 17 | 12 | 4 | -11 | -14
Cc1cn(CC(=O)NCC2CCCO2)c(=O)[nH]c1=O (centres undefined) | -4 | -13 | 2 | 0 | 3 | 4
c1ccc(-c2nnc(-c3ccccc3)o2)cc1 | -9 | 6 | 1 | -1 | 1 | 4
CC[N+](C)(CC)CCOC(=O)C(O)(c1ccccc1)C1CCCCC1 (centres undefined) | 99* | 98* | 0 | -2 | -18 | -18
COc1ccc(C(=O)c2sc3nc(-c4ccccc4)ccc3c2N)cc1 | 15 | 34* | 13 | 15 | -17 | -13
CCOc1ccc(NS(=O)(=O)c2ccc(NC(=S)NC(C)=O)cc2)cc1 | 7 | 3 | 26 | 25* | -7 | -6
COc1ccc(C(=O)CSC(=S)N2CCCCC2)cc1 | 9 | 0 | 5 | -3 | -2 | -5
Cc1c(C2(O)CCCCC2)[nH]c2cc(C(F)(F)F)ccc12 | 33* | 5 | 11 | -2 | -28 | -19
CCCCN(CC)C(=O)c1cc2cc3ccc(OC)cc3nc2o1 | 5 | -1 | 3 | 17 | 42* | 14
COc1ccccc1CCC(=O)N(C)C1CCCN(Cc2ccccc2F)C1 (centres undefined) | 2 | 11 | 2 | -13 | 6 | -3
COc1ccccc1N(CC(=O)N(C)Cc1ccccc1)S(=O)(=O)c1cccs1 | -2 | 12 | 4 | 1 | -1 | -1
C=CCn1nc(-c2ccccc2)cc1C(=O)OCC | -13 | -5 | -2 | 5 | 21* | 19
CC(C)CNCC(=O)N1c2ccccc2Sc2ccccc21 | 52* | 74* | 2 | -14 | -50 | -16
Cc1cc(=O)oc2ccc(OC(C)C(=O)O)cc12 (centres undefined) | -4 | 0 | 1 | 1 | -1 | 9
Cc1ccc(C)c(N2CCN(C(=O)C(Cc3ccccc3)n3cccc3)CC2)c1 (centres undefined) | -3 | 2 | 2 | 42* | -24 | -12
CC1CCCCC12NC(=O)N(CC(=O)Nc1ccccc1F)C2=O (centres undefined) | 1 | 6 | 1 | 2 | 0 | 22*
